# “Also recorded” adds a separate entry of the source. Where two headings read alike, the source gives them in different places.
# Tests used:
# [1] = test system: ES cell lines (TC32 and TC71); assay: Cell proliferation assay in ES cell lines; format: cell-based, human; details: for Growth inhibition / antiproliferative activity in words: ES cell lines containing EWS-FLI1; for GI50: read-out: GI50 bound used to select compounds for the reporter assay
# [2] = molecular target: T1, EWS-FLI1 (Homo sapiens, UniProt Q01543+Q01844); assay: EWS-FLI1/NR0B1 reporter luciferase assay in transfected COS7 cells; format: cell-based; details: COS7 cells transfected with EWS-FLI1 and NR0B1 reporter, 20 h treatment
# T1 sequence (Q01844 1-264): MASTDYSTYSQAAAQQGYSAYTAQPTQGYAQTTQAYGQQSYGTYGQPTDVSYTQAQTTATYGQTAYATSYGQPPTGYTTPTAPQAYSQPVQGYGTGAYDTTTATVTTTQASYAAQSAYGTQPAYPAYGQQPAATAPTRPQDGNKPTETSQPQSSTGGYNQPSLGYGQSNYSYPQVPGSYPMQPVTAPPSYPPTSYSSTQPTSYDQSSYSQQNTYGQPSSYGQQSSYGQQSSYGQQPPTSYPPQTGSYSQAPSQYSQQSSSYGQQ
# T1 sequence (Q01543 220-452): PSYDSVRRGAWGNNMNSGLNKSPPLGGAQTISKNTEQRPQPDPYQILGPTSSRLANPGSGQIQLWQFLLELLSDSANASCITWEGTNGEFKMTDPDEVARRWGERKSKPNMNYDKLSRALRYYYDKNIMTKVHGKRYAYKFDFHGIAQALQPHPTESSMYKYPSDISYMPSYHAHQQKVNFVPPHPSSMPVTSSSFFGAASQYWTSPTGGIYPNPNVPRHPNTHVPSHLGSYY
# Method in brief: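 COS7 cells (DMEM, 10% FBS) transiently co-transfected with NR0B1 luciferase reporter carrying EWS-FLI1 binding sites plus full-length EWS-FLI1 or empty pCI-neo vector. Treated 1.5 h post-transfection with test compound at 0.05, 0.15, 0.5, 1.5, 5 or 15 μM, or DMSO. Luciferase measured 20 h later. IC50 from sigmoidal dose–response fit. Quadruplicate wells, mean ± SD of a representative experiment.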
# [3] = test system: TC32 cells; assay: Cell proliferation assay; format: cell-based, human; details: for Fold loss of growth inhibitory activity in TC32 cells compared to 2: relative to 2
# [4] = test system: TC32 cells; details: cited from earlier work
# [5] = test system: PANC1 cells; assay: Cell proliferation assay; format: cell-based, human; details: PANC1 cells (selectivity control)
# Method in brief: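 TC71 grown in RPMI with 10% FBS and 1% HEPES; PANC1 in DMEM with 10% FBS; both at 37 °C, 5% CO2. Cells plated in colorless medium at 5000–15000 cells/well depending on line. Test compound or DMSO vehicle added the day after plating. Viable cells quantified by MTT or WST-1 after 3 days of treatment. GI50 derived by nonlinear regression.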
# [6] = test system: COS7 cells; assay: Cell proliferation assay; format: cell-based, monkey; details: WST, 48 h
# [7] = test system: ES cells; details: read-out: GI50 in ES cells; several ES cells; cited from earlier work
# [8] = molecular target: T1, EWS-FLI1; details: binding to EWS-FLI1; cited from earlier work
# [9] = test system: ES orthotopic xenografts; details: cited from earlier work
# [10] = molecular target: T1, EWS-FLI1; assay: ELISA-like binding assay of biotin conjugate to immobilized recombinant EWS-FLI1
# Method in brief: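 EWS-FLI1 expressed in BL21 (1 mM IPTG, 2 h, 27 °C) and recovered from inclusion bodies. Denatured in guanidinium, Ni-chelate purified, refolded on-column by gradient out of urea, then imidazole-eluted. Wells coated overnight with 20 nM protein and blocked with 4% BSA/PBS (1 h, rt). Biotinylated test compound from DMSO stock added for 1 h. Detection used HRP-streptavidin (1:5000, 1 h, rt) and colorimetric substrate read at 405 nm.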
# [11] = molecular target: BSA (Bos taurus, UniProt P02769); assay: ELISA-like binding assay, immobilized BSA control; parameters: species or system bovine; details: BSA immobilized instead of EWS-FLI1
# BSA, sequence (P02769 25-607): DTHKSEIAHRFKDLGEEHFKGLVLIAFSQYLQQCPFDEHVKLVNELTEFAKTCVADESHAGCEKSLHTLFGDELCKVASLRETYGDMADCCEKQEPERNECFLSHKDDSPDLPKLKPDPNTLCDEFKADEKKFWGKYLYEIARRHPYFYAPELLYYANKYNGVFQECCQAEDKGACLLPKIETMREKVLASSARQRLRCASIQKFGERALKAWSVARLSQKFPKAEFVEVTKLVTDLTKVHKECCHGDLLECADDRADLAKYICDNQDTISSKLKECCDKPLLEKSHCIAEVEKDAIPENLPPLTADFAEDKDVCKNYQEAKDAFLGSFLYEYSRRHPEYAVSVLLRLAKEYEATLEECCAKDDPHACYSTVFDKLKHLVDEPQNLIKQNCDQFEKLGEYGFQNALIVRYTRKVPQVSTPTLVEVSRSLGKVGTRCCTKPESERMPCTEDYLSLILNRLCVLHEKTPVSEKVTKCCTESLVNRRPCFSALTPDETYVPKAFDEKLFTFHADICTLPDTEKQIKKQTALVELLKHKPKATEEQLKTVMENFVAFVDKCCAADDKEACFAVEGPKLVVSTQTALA
# Method in brief: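 BSA immobilized in wells in place of recombinant EWS-FLI1. Biotinylated test compound, diluted from DMSO stock in assay buffer, was incubated 1 h. Wells washed five times. Detection used HRP-streptavidin (1:5000, 1 h, room temperature) and colorimetric substrate, with absorbance at 405 nm.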
molecule,measurement,setting,value
"4,7-Dichloro-3-(2-(4-ethoxyphenyl)-2-oxoethyl)-3-hydroxyindolin-2-one [9n]",Growth inhibition / antiproliferative activity in words,[1],complete loss of activity
"4,7-Dichloro-3-hydroxyl-3-(2-oxo-2-p-tolylethyl)-1,3-dihydroindol-2-one [9m]",Inhibition of EWS-FLI1 transcriptional activity in words,[2],lower than 2
same,Fold loss of growth activity / potency compared to 2,"[1]; ES cells, relative to 2",3 fold
same,GI50,[1]; ES cells,≤ 2700 nM
"4,7-Dichloro-3-methoxy-3-(2-(4-methoxyphenyl)-2-oxoethyl)indolin-2-one [14a]",Fold loss of growth inhibitory activity in TC32 cells compared to 2,[3],2 fold
same,Inhibition of EWS-FLI1 transcriptional activity in words,[2],modest inhibitory effects
same,GI50,[1]; ES cells,≤ 2700 nM
"COc1ccc(C(=O)CC2(O)C(=O)Nc3c(Cl)ccc(Cl)c32)cc1 (single isomer, unassigned) [S-(−) enantiomer of 2]",Fold more potent in vitro than racemic 2,[4]; in vitro,4 fold
same,GI50,"[4]; read-out: GI50 of single enantiomer, in vitro, TC32 cells",280 nM
"COc1ccc(C(=O)CC2(O)C(=O)Nc3c(OC)ccc(OC)c32)cc1 (stereo not shown) [6e, 3-Hydroxy-4,7-dimethoxy-3-(2-(4-methoxyphenyl)-2-oxoethyl)indolin-2-one]",GI50 in TC32 cells,[3],1000 nM
"COc1ccccc1C(=O)CC1(O)C(=O)Nc2c(Cl)ccc(Cl)c21 (stereo not shown) [9a, 4,7-Dichloro-3-hydroxy-3-(2-(2-methoxyphenyl)-2-oxoethyl)indolin-2-one]",Inhibition of EWS-FLI1 transcriptional activity in words,[2],did not inhibit
same,Growth inhibition / antiproliferative activity in words,[1],reduced inhibition of cell growth; also recorded: no antiproliferative activity
"COc1cccc(C(=O)CC2(O)C(=O)Nc3c(Cl)ccc(Cl)c32)c1 (stereo not shown) [9b, 4,7-Dichloro-3-hydroxy-3-(2-(3-methoxyphenyl)-2-oxoethyl)indolin-2-one]",Growth inhibition / antiproliferative activity in words,[1],reduced inhibition of cell growth
"COc1ccc(C(=O)CC2(O)C(=O)Nc3c(Cl)ccc(Cl)c32)c(OC)c1 (stereo not shown) [9c, 4,7-Dichloro-3-(2-(2,4-dimethoxyphenyl)-2-oxoethyl)-3-hydroxyindolin-2-one]",Inhibition of EWS-FLI1 transcriptional activity in words,[2],lower than 2
"COc1cc(OC)cc(C(=O)CC2(O)C(=O)Nc3c(Cl)ccc(Cl)c32)c1 (stereo not shown) [9d, 4,7-Dichloro-3-(2-(3,5-dimethoxyphenyl)-2-oxoethyl)-3-hydroxyindolin-2-one]",Fold loss of growth inhibitory activity in TC32 cells compared to 2,[3],~10 fold
"COc1cccc(C(=O)CC2(O)C(=O)Nc3c(Cl)ccc(Cl)c32)c1OC (stereo not shown) [9e, 4,7-Dichloro-3-(2-(2,3-dimethoxyphenyl)-2-oxoethyl)-3-hydroxyindolin-2-one]",Growth inhibition / antiproliferative activity in words,[1],reduced inhibition of cell growth
"COc1ccc(C(=O)CC2(O)C(=O)Nc3c(Cl)ccc(Cl)c32)c(OC)c1OC (stereo not shown) [9f, 4,7-Dichloro-3-hydroxy-3-(2-oxo-2-(2,3,4-trimethoxyphenyl)ethyl)indolin-2-one]",Fold loss of growth activity / potency compared to 2,"[1]; ES cells, relative to 2",3 fold
"O=C(CC1(O)C(=O)Nc2c(Cl)ccc(Cl)c21)c1ccc(C(F)(F)F)cc1 (stereo not shown) [9j, 4,7-Dichloro-3-hydroxy-3-(2-oxo-2-(4-(trifluoromethyl)phenyl)ethyl)indolin-2-one]",Inhibition of PANC1 cell growth in words,[5],inhibited PANC1 cells growth
same,Fold loss of growth inhibitory activity in TC32 cells compared to 2,[3],3 fold
"CC(C)Oc1ccc(C(=O)CC2(O)C(=O)Nc3c(Cl)ccc(Cl)c32)cc1 (stereo not shown) [9p, 4,7-Dichloro-3-hydroxy-3-(2-(4-isopropoxyphenyl)-2-oxoethyl)indolin-2-one]",Growth inhibition / antiproliferative activity in words,[1],complete loss of activity
"O=C(CC1(O)C(=O)Nc2c(Cl)ccc(Cl)c21)c1ccc(Oc2ccccc2)cc1 (stereo not shown) [9q, 4,7-Dichloro-3-hydroxy-3-(2-oxo-2-(4-phenoxyphenyl)ethyl)indolin-2-one]",Growth inhibition / antiproliferative activity in words,[1],complete loss of activity
"Nc1ccc(C(=O)CC2(O)C(=O)Nc3c(Cl)ccc(Cl)c32)cc1 (stereo not shown) [9s, 3-[2-(4-Aminophenyl-2-oxoethyl)]-4,7-dichloro-3-hydroxyl 1,3-dihydroindol-2-one]",Growth inhibition / antiproliferative activity in words,[1],complete loss of activity
"CN(C)c1ccc(C(=O)CC2(O)C(=O)Nc3c(Cl)ccc(Cl)c32)cc1 (stereo not shown) [9u, 4,7-Dichloro-3-(2-(4-(dimethylamino)phenyl)-2-oxoethyl)-3-hydroxyindolin-2-one]",GI50 in TC32 cells,[3],260 nM
same,Fold increase in potency compared to 2,"[1]; ES cells, relative to 2",over 3 fold
"COc1ccc(C(=O)CC2(O)C(=O)N(c3ccccc3)c3c(Cl)ccc(Cl)c32)cc1 (stereo not shown) [14b, 4,7-Dichloro-3-hydroxy-3-(2-(4-methoxyphenyl)-2-oxoethyl)-1-phenylindolin-2-one]",Growth inhibition / antiproliferative activity in words,[1],complete loss of activity
COc1ccc(C(=O)C[C@]2(O)C(=O)Nc3c(Cl)ccc(Cl)c32)cc1 [R-(+)],In vitro activity of enantiomer in words,[4]; in vitro,almost inactive
"O=C(CC1(O)C(=O)Nc2c(Cl)ccc(Cl)c21)c1ccc(Cl)cc1 (stereo not shown) [compound 1, 4,7-dichloro-3-(2-(4-chlorophenyl)-2-oxoethyl)-3-hydroxyindolin-2-one]",GI50 in TC32 cells,[4]; TC32 cells,20000 nM
"COc1ccc(C(=O)CC2(O)C(=O)Nc3c(Cl)ccc(Cl)c32)cc1 (stereo not shown) [compound 2, YK-4-279]",Cytotoxicity / effect on COS7 cell proliferation in words,[6],negligible effect
same,GI50,[7],500 to 2000 nM
same,Kd,[8],9480 nM
same,GI50 in TC32 cells,[4]; TC32 cells,900 nM
same,Growth of ES orthotopic xenografts in words,[9],reduces the growth
"COc1ccc(C(=O)/C=C2\C(=O)Nc3c(Cl)ccc(Cl)c32)cc1 [compound 10, (Z)-4,7-Dichloro-3-(2-(4-methoxyphenyl)-2-oxoethylidene)indolin-2-one]",GI50 in TC32 cells,[3],1000 nM
"COc1ccc(C(=O)CC2(OC)C(=O)Nc3c(Cl)ccc(Cl)c32)cc1 (stereo not shown) [compound 11, 4,7-Dichloro-3-methoxy-3-(2-(4-methoxyphenyl)-2-oxoethyl)indolin-2-one]",Inhibition of EWS-FLI1 transcriptional activity in words,[2],did not display any inhibition
same,Growth inhibition / antiproliferative activity in words,[1],complete loss of inhibitory activity; also recorded: no antiproliferative activity
"COc1ccc(C(=O)CC2(OC)C(=O)N(C)c3c(Cl)ccc(Cl)c32)cc1 (stereo not shown) [compound 15, 4,7-Dichloro-3-methoxy-3-(2-(4-methoxyphenyl)-2-oxoethyl)-1-methylindolin-2-one]",Inhibition of EWS-FLI1 transcriptional activity in words,[2],modest inhibitory effects
same,Growth inhibition / antiproliferative activity in words,[1],inactive; also recorded: no antiproliferative activity
"COc1ccc(C(=O)CC2(O)C(=O)Nc3c(Cl)ccc(Cl)c32)cn1 (stereo not shown) [compound 18, 4,7-Dichloro-3-hydroxy-3-(2-(6-methoxypyridin-3-yl)-2-oxoethyl)indolin-2-one]",Growth inhibition / antiproliferative activity in words,[1],complete loss of growth inhibition
"CN(C(=O)CCCCCNC(=O)CCCC[C@H]1SCC2NC(=O)NC21)c1ccc(C(=O)CC2(O)C(=O)Nc3c(Cl)ccc(Cl)c32)cc1 (stereo partly drawn) [compound 24, N-(4-(2-(4,7-Dichloro-3-hydroxy-2-oxoindolin-3-yl)acetyl)phenyl)-N-methyl-6-(5-((4R)-2-oxohexahydro-1H-thieno[3,4-d]imidazol-4-yl)pentanamido)hexanamide]",Concentration at which binding saturation was reached,[10],20 µM
same,Binding to immobilized BSA in words,[11],No binding was detected

# — PMC4281097 (Journal of Medicinal Chemistry, 2014)
